Measurements published in ChEMBL document CHEMBL1143088, “Non-acidic pyrazole EP1 receptor antagonists with in vivo analgesic efficacy” (Bioorg Med Chem Lett, 2008).
Values belong to the compound of their own block, whether it stands above or below them.

Legend:
[1] = Distribution coefficient, logD at pH 7.4; assay type: physicochemical; conditions: octanol/water
Method in brief: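 Distribution coefficient between n-octanol and water buffered to pH 7.4; log10 of ratio of equilibrium concentrations of all species.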

[2] = biological target: T1, Prostaglandin E2 receptor EP1 subtype (Homo sapiens, UniProt P34995); assay: Displacement of [3H]PGE2 from human PGE2-EP1 receptor expressed in CHO-K1 cells; assay type: cell-based
T1 sequence (P34995 whole entry): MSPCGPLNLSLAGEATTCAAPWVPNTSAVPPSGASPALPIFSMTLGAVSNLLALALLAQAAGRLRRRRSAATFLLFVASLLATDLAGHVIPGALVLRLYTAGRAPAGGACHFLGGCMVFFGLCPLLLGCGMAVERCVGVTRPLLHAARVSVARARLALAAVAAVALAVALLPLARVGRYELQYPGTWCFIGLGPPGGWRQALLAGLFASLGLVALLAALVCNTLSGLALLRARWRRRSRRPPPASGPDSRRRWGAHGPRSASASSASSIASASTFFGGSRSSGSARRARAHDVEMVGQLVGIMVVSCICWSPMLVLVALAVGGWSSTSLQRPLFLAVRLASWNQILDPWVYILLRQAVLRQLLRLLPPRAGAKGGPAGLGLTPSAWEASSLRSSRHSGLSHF

[3] = Clearance in blood in rat at 10 mL/h/kg, iv; assay type: ADME, organism-based; conditions: whole blood
Method in brief: (§1)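 Male rats (n = 1 per compound) dosed iv at 10 mL/h/kg over 1 h via femoral vein cannula, target 1 mg free compound/kg, formulated at 0.1 mg/mL in 0.9% saline with 2% DMSO and 10–20% Kleptose (some with a molar equivalent NaOH), filtered before dosing.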

[4] = Volume of distribution at steady state in rat at 10 mL/h/kg, iv; assay type: ADME, organism-based; conditions: in vivo, read-out: Vdss; method in brief: as §1
[5] = Half life in rat at 10 mL/h/kg, iv; assay type: ADME, organism-based; conditions: in vivo; method in brief: as §1

Compound: Cc1cc(NC(=O)OC2CCOCC2)nn1Cc1cc(Cl)ccc1OCC(C)C
logD [1]: 3.4
IC50 [2]: 63.1 nM

Compound: Cc1cc(NC(=O)OC(C)(C)C(F)(F)F)nn1Cc1cc(Cl)ccc1OCC(C)C
logD [1]: 3.5
IC50 [2]: 50.1 nM

Compound: Cc1cc(NC(=O)Cc2cccnc2)nn1Cc1cc(Cl)ccc1OCc1ccccc1
logD [1]: > 3.7
IC50 [2]: 39.8 nM

Compound: Cc1cc(NC(=O)C(F)(F)c2ccccn2)nn1Cc1cc(Cl)ccc1OCc1ccccc1
logD [1]: 3.1
IC50 [2]: 25.1 nM

Compound: Cc1cc(NC(=O)OCc2ccccn2)nn1Cc1cc(Cl)ccc1OCc1ccccc1
clearance [3]: 98 mL/min/kg
Vd [4]: 3 L/kg
logD [1]: 3.1
IC50 [2]: 79.4 nM

Compound: Cc1cc(NC(=O)OC(C)(C)C)nn1Cc1cc(Cl)ccc1OCC(C)C
logD [1]: > 3.7
IC50 [2]: 31.6 nM

Compound: Cc1cc(NC(=O)C(C)(C)c2ccccc2)nn1Cc1cc(Cl)ccc1OCc1ccccc1
logD [1]: > 3.7
IC50 [2]: 63.1 nM

Compound: Cc1cc(NC(=O)C(C)(C)c2ccccn2)nn1Cc1cc(Cl)ccc1OCc1ccccc1
logD [1]: > 3.7
IC50 [2]: 15.8 nM

Compound: Cc1cc(C(N)=O)nn1Cc1cc(Cl)ccc1OCC(C)C
logD [1]: 3.1
IC50 [2]: 126 nM

Compound: Cc1cc(NC(=O)Cc2ccccc2)nn1Cc1cc(Cl)ccc1OCc1ccccc1
clearance [3]: 59 mL/min/kg
Vd [4]: 7.5 L/kg
half-life [5]: 2.9 h
logD [1]: > 3.7
IC50 [2]: 12.6 nM

Compound: Cc1cc(NC(=O)c2c(F)cccc2F)nn1Cc1cc(Cl)ccc1OCc1ccccc1
logD [1]: > 3.7
IC50 [2]: 12.6 nM

Compound: Cc1cc(NC(=O)CC2CCCCC2)nn1Cc1cc(Cl)ccc1OCc1ccccc1
logD [1]: 3.2
IC50 [2]: 6.31 nM

Compound: Cc1cc(NC(=O)Cc2ccncc2)nn1Cc1cc(Cl)ccc1OCc1ccccc1
logD [1]: > 3.7
IC50 [2]: 50.1 nM

Compound: Cc1cc(C(=O)NN2CCOCC2)nn1Cc1cc(Cl)ccc1OCC(C)C
logD [1]: 3.1
IC50 [2]: 251 nM

Compound: O=C(Cc1ccccn1)Nc1ccn(Cc2cc(Cl)ccc2OCc2ccccc2)n1
IC50 [2]: 398 nM

Compound: O=C(Nc1ccn(Cc2cc(Cl)ccc2OCc2ccccc2)n1)c1ccccc1
IC50 [2]: 251 nM

Compound: Cc1cc(NC(=O)C(F)(F)c2ccccc2)nn1Cc1cc(Cl)ccc1OCc1ccccc1
logD [1]: > 3.7
IC50 [2]: 39.8 nM

Compound: Cc1ccc(-c2cc(Cl)ccc2OCc2ccccc2)n1-c1cccc(C(=O)O)c1
logD [1]: 2.5

Compound: Cc1cc(NC(=O)C2CCCCC2)nn1Cc1cc(Cl)ccc1OCC(C)C
clearance [3]: 68 mL/min/kg
Vd [4]: 3.5 L/kg
half-life [5]: 1.7 h
logD [1]: > 3.7
IC50 [2]: 31.6 nM

Compound: Cc1cc(NC(=O)OCc2ccccc2)nn1Cc1cc(Cl)ccc1OCc1ccccc1
logD [1]: 3.1
IC50 [2]: 79.4 nM

Compound: Cc1cc(C(=O)NN2CCCCC2)nn1Cc1cc(Cl)ccc1OCC(C)C
logD [1]: 3.3
IC50 [2]: 200 nM

Compound: Cc1cc(NC(=O)OC(C)C)nn1Cc1cc(Cl)ccc1OCC(C)C
logD [1]: > 3.7
IC50 [2]: 50.1 nM

Compound: O=C(Cc1ccccc1)Nc1ccn(Cc2cc(Cl)ccc2OCc2ccccc2)n1
IC50 [2]: 158 nM

Compound: Cc1cc(NC(=O)C2CCCC2)nn1Cc1cc(Cl)ccc1OCC(C)C
logD [1]: > 3.7
IC50 [2]: 25.1 nM

Results, then the compound that gave them:

logD [1]: 3.7
IC50 [2]: 126 nM
Compound: Cc1cc(C(N)=O)nn1Cc1cc(Cl)ccc1OCc1ccccc1

logD [1]: > 3.7
IC50 [2]: 100 nM
Compound: CNC(=O)c1cc(C)n(Cc2cc(Cl)ccc2OCc2ccccc2)n1

clearance [3]: 124 mL/min/kg
Vd [4]: 3.9 L/kg
logD [1]: 3.3
IC50 [2]: 25.1 nM
Compound: Cc1cc(NC(=O)OCC(C)C)nn1Cc1cc(Cl)ccc1OCc1ccccc1

logD [1]: > 3.7
IC50 [2]: 25.1 nM
Compound: Cc1cc(NC(=O)C(C)C)nn1Cc1cc(Cl)ccc1OCc1ccccc1

logD [1]: > 3.7
IC50 [2]: 316 nM
Compound: CC(=O)Nc1cc(C)n(Cc2cc(Cl)ccc2OCc2ccccc2)n1

clearance [3]: 50 mL/min/kg
logD [1]: > 3.7
IC50 [2]: 15.8 nM
Compound: Cc1cc(NC(=O)c2ccccc2)nn1Cc1cc(Cl)ccc1OCc1ccccc1

clearance [3]: 75 mL/min/kg
Vd [4]: 9.3 L/kg
half-life [5]: 4.6 h
logD [1]: > 3.7
IC50 [2]: 39.8 nM
Compound: Cc1cc(C(=O)NCc2ccccc2)nn1Cc1cc(Cl)ccc1OCc1ccccc1

clearance [3]: 86 mL/min/kg
Vd [4]: 3.7 L/kg
half-life [5]: 0.8 h
logD [1]: 2.7
IC50 [2]: 79.4 nM
Compound: Cc1cc(NC(=O)O[C@H]2CCOC2)nn1Cc1cc(Cl)ccc1OCc1ccccc1

logD [1]: 3.7
IC50 [2]: 10 nM
Compound: Cc1cc(C(=O)Nc2c(F)cccc2F)nn1Cc1cc(Cl)ccc1OCc1ccccc1

logD [1]: > 3.7
IC50 [2]: 39.8 nM
Compound: Cc1cc(NC(=O)C2CCOC2)nn1Cc1cc(Cl)ccc1OCc1ccccc1 (stereo not given)

clearance [3]: 68 mL/min/kg
Vd [4]: 3.6 L/kg
half-life [5]: 1.3 h
logD [1]: > 3.7
IC50 [2]: 25.1 nM
Compound: Cc1cc(C(=O)NCc2ccccn2)nn1Cc1cc(Cl)ccc1OCc1ccccc1

logD [1]: > 3.7
IC50 [2]: 39.8 nM
Compound: Cc1cc(C(=O)Nc2ccccc2)nn1Cc1cc(Cl)ccc1OCc1ccccc1

logD [1]: > 3.7
IC50 [2]: 79.4 nM
Compound: CCOC(=O)Nc1cc(C)n(Cc2cc(Cl)ccc2OCc2ccccc2)n1

logD [1]: > 3.7
IC50 [2]: 39.8 nM
Compound: Cc1cc(NC(=O)C2CCCO2)nn1Cc1cc(Cl)ccc1OCc1ccccc1 (stereo not given)

logD [1]: > 3.7
IC50 [2]: 79.4 nM
Compound: Cc1cc(C(=O)NCc2ccncc2)nn1Cc1cc(Cl)ccc1OCc1ccccc1

logD [1]: 1.2
Compound: Cc1cc(C(=O)O)nn1Cc1cc(Br)ccc1OCc1ccccc1

clearance [3]: 55 mL/min/kg
Vd [4]: 3.3 L/kg
half-life [5]: 1 h
logD [1]: > 3.7
IC50 [2]: 63.1 nM
Compound: Cc1cc(NC(=O)C2CCOCC2)nn1Cc1cc(Cl)ccc1OCc1ccccc1

logD [1]: 1
IC50 [2]: 10 nM
Compound: Cc1cc(C(=O)O)nn1Cc1cc(Cl)ccc1OCc1ccccc1

logD [1]: 2.8
IC50 [2]: 200 nM
Compound: Cc1cc(C(=O)Nc2cccc(F)c2)nn1Cc1cc(Cl)ccc1OCc1ccccc1

logD [1]: 3.5
IC50 [2]: 15.8 nM
Compound: Cc1cc(NC(=O)C2CCCC2)nn1Cc1cc(Cl)ccc1OCc1ccccc1

logD [1]: 3
IC50 [2]: 79.4 nM
Compound: Cc1cc(C(=O)Nc2ccc(F)cc2)nn1Cc1cc(Cl)ccc1OCc1ccccc1

logD [1]: > 3.7
IC50 [2]: 50.1 nM
Compound: Cc1cc(C(=O)NCc2cccnc2)nn1Cc1cc(Cl)ccc1OCc1ccccc1

logD [1]: > 3.7
IC50 [2]: 126 nM
Compound: Cc1cc(C(=O)Nc2ccccn2)nn1Cc1cc(Cl)ccc1OCc1ccccc1

logD [1]: > 3.7
IC50 [2]: 10 nM
Compound: Cc1cc(NC(=O)CC(C)(C)C)nn1Cc1cc(Cl)ccc1OCc1ccccc1

logD [1]: > 3.7
IC50 [2]: 20 nM
Compound: Cc1cc(NC(=O)Cc2ccccn2)nn1Cc1cc(Cl)ccc1OCc1ccccc1

logD [1]: > 3.7
IC50 [2]: 200 nM
Compound: COC(=O)Nc1cc(C)n(Cc2cc(Cl)ccc2OCc2ccccc2)n1

logD [1]: > 3.7
IC50 [2]: 126 nM
Compound: Cc1cc(C(=O)NC(C)C)nn1Cc1cc(Cl)ccc1OCc1ccccc1
